Where only a bound is given, the exact number is not on record here.

Results on 2 molecules are retold here after ChEMBL document CHEMBL1131504, “(Z)- and (E)-2-((hydroxymethyl)cyclopropylidene)methyladenine and -guanine. New nucleoside analogues with a broad-spectrum antiviral activity” (J Med Chem, 1998).

The first assay concerns CEM-SS. Kind of assay: Cytotoxicity on CEM-SS cells. It is filed as functional, cell-based. As to conditions: Homo sapiens. In short, it runs like this:
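Visual cytotoxicity: microscopic inspection of stationary uninfected CEM or CEM-SS cells from suspension cultures.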
On to `Nc1ncnc2c1ncn2/C=C1/CC1CO` (configuration not stated), for which the IC50 was above 100 µM.

The molecule `Nc1ncnc2c1ncn2/C=C1\CC1CO` (configuration not stated) came in with an IC50 above 100 µM.

The test system of a further assay is CCRF-CEM. As to the kind of experiment: Inhibitory concentration against mitochondrial DNA synthesis CEM cells. It is filed as functional, cell-based. As to conditions: Homo sapiens. In a few lines:
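CEM cells (2 × 10^5/mL) in RPMI 1640 + 10% dialyzed FBS with compound, re-split with fresh drug on days 4 and 6. On day 8, 1 × 10^5 cells lysed with RNase A and proteinase K, slot-blotted, probed with a mitochondrial DNA-specific probe.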
`Nc1ncnc2c1ncn2/C=C1/CC1CO` (configuration not stated) registered a concentration for half-maximal inhibition (IC50) above 50 µM.

The molecule `Nc1ncnc2c1ncn2/C=C1\CC1CO` (configuration not stated) showed an IC50 above 50 µM.

For the next assay, the system named is CCRF-CEM. As to the kind of experiment: Cytotoxicity was measured on CEM cells infected with Herpes Simplex virus […]. It counts as functional, cell-based. The following applies: Homo sapiens.
For the molecule `Nc1ncnc2c1ncn2/C=C1/CC1CO` (configuration not stated), the IC50 was above 100 µM.

On to `Nc1ncnc2c1ncn2/C=C1\CC1CO` (configuration not stated), for which the IC50 was above 100 µM.

A further assay relates to Daudi. Kind of assay: Cytotoxicity on Daudi cells at time of […] in cells not effected by the virus. It counts as functional, cell-based. The following applies: Homo sapiens.
Take `Nc1ncnc2c1ncn2/C=C1/CC1CO` (configuration not stated): 368 µM corresponded to half-maximal inhibition (IC50).

Consider `Nc1ncnc2c1ncn2/C=C1\CC1CO` (configuration not stated), for which the IC50 is above 230 µM.

The next assay relates to Daudi. As to the kind of experiment: Inhibitory concentration against epstein-barr virus (EBV) infected daudi cells was determined. It counts as functional, cell-based. The following applies: Homo sapiens. In short, it runs like this: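 Daudi cells infected with P3HR-1 EBV at 0.1–0.2 moi for 45 min at 37 °C, washed, then incubated 48 h with serially diluted drug in RPMI-1640. Acetone-fixed cells stained with anti-VCA monoclonal antibody and FITC anti-mouse IgG, Evans Blue counterstain; 500 cells counted, VCA-positive fraction used for IC50.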
With `Nc1ncnc2c1ncn2/C=C1/CC1CO` (configuration not stated), the concentration for half-maximal inhibition (IC50) is 3.2 µM.

`Nc1ncnc2c1ncn2/C=C1\CC1CO` (configuration not stated) registered an IC50 of 71.4 µM.

For another assay, the system named is Human alphaherpesvirus 1. Kind of assay: Inhibitory concentration against herpes simplex virus type 1 (HSV-1) was determined by enzyme-linked immunosorbent assay (ELISA). It counts as functional, organism-based.
Conditions: not given
(An ELISA detects its analyte on a solid surface through an enzyme-linked reagent.)
`Nc1ncnc2c1ncn2/C=C1/CC1CO` (configuration not stated): it took 33 µM to reach half-maximal inhibition (IC50).

Molecule `Nc1ncnc2c1ncn2/C=C1\CC1CO` (configuration not stated) registered an IC50 above 100 µM.

System in another assay: not listed separately
As to the kind of experiment: Cytotoxicity on H-1 cells at time of HCMV plaque enumeration in cells not effected by the virus. It is filed as functional, cell-based. As to conditions: Homo sapiens.
As to `Nc1ncnc2c1ncn2/C=C1/CC1CO` (configuration not stated), the IC50 was above 50 µM.

With `Nc1ncnc2c1ncn2/C=C1\CC1CO` (configuration not stated), the IC50 was above 50 µM.

The test system of a further assay is HFF. Kind of assay: Cytotoxicity on stationary HFF cells at time of HCMV plaque enumeration in cells not effected by the virus. The following applies: Homo sapiens. It counts as functional, cell-based. In short, it runs like this: (§1)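 Visual cytotoxicity scored microscopically on stationary HFF or MEF cells not affected by virus, at the time of HCMV or MCMV plaque enumeration.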
In turn, `Nc1ncnc2c1ncn2/C=C1/CC1CO` (configuration not stated) gave an IC50 above 100 µM.

`Nc1ncnc2c1ncn2/C=C1\CC1CO` (configuration not stated) gave an IC50 above 100 µM.

Another assay has as its system HFF. As to the kind of experiment: IC50 value was evaluated by measuring the %inhibition of Human Herpes Virus 6(HHV-6) infected […] cells using ELISA assay. It is filed as functional, cell-based.
Conditions: not given
Take `Nc1ncnc2c1ncn2/C=C1/CC1CO` (configuration not stated): the half-maximal inhibitory concentration (IC50) was 14 µM.

In the case of `Nc1ncnc2c1ncn2/C=C1\CC1CO` (configuration not stated), the IC50 was above 100 µM.

For the next assay, the system named is HFF. As to the kind of experiment: IC50 value was evaluated by measuring the %inhibition of Varicella Zoster virus(VZV) infected HFF cells using plaque reduction assay. It counts as functional, cell-based. The following applies: Homo sapiens. In short, it runs like this: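 HFF cells plated 2 days earlier and infected with VZV (20–30 plaques/well) for 1 h. Six 1:5 drug dilutions in MEM + 2% FBS, no antibody overlay, duplicate wells; extra medium on day 5, 10 days total at 37 °C. Neutral red stain, plaques counted; IC50 from regression.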
For orientation: In a plaque reduction assay, fewer plaques than in the control indicate reduced infectivity or spread.
The molecule `Nc1ncnc2c1ncn2/C=C1/CC1CO` (configuration not stated) came in with a half-maximal inhibitory concentration (IC50) of 2.5 µM.

In turn, `Nc1ncnc2c1ncn2/C=C1\CC1CO` (configuration not stated) returned a half-maximal inhibitory concentration (IC50) of 90.2 µM.

Another assay has as its system HFF. As to the kind of experiment: Inhibitory concentration against herpes simplex virus type 1 (HSV-1) infected HFF cells was determined by cytopathic effect inhibition assay. It counts as functional, cell-based. As to conditions: Homo sapiens. In short, it runs like this: (§2)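 HFF cells (low passage) seeded 24 h before in MEM + 10% FBS; drug in MEM + 2% FBS, serial 1:5 dilutions in triplicate, 1 h pre-incubation, then HSV-1 or HSV-2 at 1000 pfu/well. Incubated 3 days at 37 °C, crystal violet/ethanol/formaldehyde stain, absorbance at 630 nm; IC50 by linear regression of % inhibition vs log concentration.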
On the technique in general: Protection from cytopathic effect is a common read-out in antiviral testing.
Molecule `Nc1ncnc2c1ncn2/C=C1/CC1CO` (configuration not stated) showed an IC50 below 0.14 µM.

For the molecule `Nc1ncnc2c1ncn2/C=C1\CC1CO` (configuration not stated), the IC50 came out at 36 µM.

The next assay relates to HFF. Kind of assay: Inhibitory concentration against human cytomegalovirus replication in HFF cells was determined by cytopathic effect inhibition assay. It counts as functional, cell-based.
Conditions: not given
In short, it runs like this:
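HFF cells seeded 24 h before; serial 1:5 drug dilutions in MEM + 2% FBS in triplicate, 1 h, then 2500 pfu/well CMV. Incubated 14 days at 37 °C with 50 μL MEM added on day 7; crystal violet stain, read at 630 nm. IC50 from regression.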
For `Nc1ncnc2c1ncn2/C=C1/CC1CO` (configuration not stated), the IC50 was 1 µM.

Consider `Nc1ncnc2c1ncn2/C=C1\CC1CO` (configuration not stated), for which the IC50 was determined as 395 µM.

A further assay has as its system HFF. As to the kind of experiment: Inhibitory concentration against human cytomegalovirus replication in HFF cells was determined by plaque reduction assay. It counts as functional, cell-based.
Conditions: not given
In a few lines:
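HFF cells infected with HCMV Towne (~100 pfu/cm2). After adsorption, drug added to duplicate wells at four to eight concentrations; 8–10 days at 37 °C, crystal violet stain, microscopic plaques counted. % plaque reduction vs no-drug control; IC50 by linear regression vs log concentration.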
In turn, `Nc1ncnc2c1ncn2/C=C1/CC1CO` (configuration not stated) registered a concentration for half-maximal inhibition (IC50) of 2.1 µM.

In turn, `Nc1ncnc2c1ncn2/C=C1\CC1CO` (configuration not stated) registered a concentration for half-maximal inhibition (IC50) above 100 µM.

Another assay concerns HFF. As to the kind of experiment: Inhibitory concentration against human cytomegalovirus replication in HFF cells was determined by yield reduction assay.
Conditions: not given
It counts as functional. In short, it runs like this:
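HFF cells (12 500/well) infected with HCMV at moi 0.5–1 and exposed to compound in duplicate at 100 to 0.14 μM for 4 days at 37 °C. After freeze–thaw, supernatants serially diluted onto fresh HFF monolayers and plaques titered; IC90 reported.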
In turn, `Nc1ncnc2c1ncn2/C=C1/CC1CO` (configuration not stated) returned an IC90 of 1.1 µM.

Take `Nc1ncnc2c1ncn2/C=C1\CC1CO` (configuration not stated): the 90% effect concentration (IC90) is above 100 µM.

For the next assay, the system named is HFF. As to the kind of experiment: Compound was tested against HFF cells infected with herpes simplex virus type 2 (HSV-2) by cytopathic effect inhibition assay. The following applies: Homo sapiens. It is filed as functional, cell-based. In a few lines: as §2
Turning to `Nc1ncnc2c1ncn2/C=C1/CC1CO` (configuration not stated), it took 10.6 µM to reach half-maximal inhibition (IC50). This counts as double-digit micromolar.

In turn, `Nc1ncnc2c1ncn2/C=C1\CC1CO` (configuration not stated) gave an IC50 of 395 µM.

The next assay has as its system HepG2. Kind of assay: Inhibitory concentration against hepatitis B virus infected 2.2.15 cells. It is filed as functional, cell-based. As to conditions: Homo sapiens. In a few lines:
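HBV-producing 2.2.15 cells in MEM + 10% FBS; compounds added on days 6 and 9, 6 days of exposure. Virions in the medium precipitated with PEG/NaCl, DNA extracted, run on 0.8% agarose, Southern blotted with 32P HBV probe, quantified by densitometry.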
`Nc1ncnc2c1ncn2/C=C1/CC1CO` (configuration not stated) had an IC50 of 2 µM.

Turning to `Nc1ncnc2c1ncn2/C=C1\CC1CO` (configuration not stated), the IC50 was above 10 µM.

The next assay deals with KB. Kind of assay: Cytotoxicity was evaluated by measuring the inhibition of KB cell growth. It counts as functional, cell-based. The following applies: Homo sapiens. In a few lines:
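KB cells at 3000–5000/well, overnight at 37 °C, compound added in triplicate at eight concentrations. Growth over 48 h (two population doublings), then ethanol fixation, 0.1% crystal violet stain, eluted dye read at 570 nm; quadruplicate assays. IC50 by linear regression of % inhibition vs log concentration.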
`Nc1ncnc2c1ncn2/C=C1/CC1CO` (configuration not stated) registered an IC50 of 78 µM.

For `Nc1ncnc2c1ncn2/C=C1\CC1CO` (configuration not stated), the concentration for half-maximal inhibition (IC50) is above 100 µM.

In a further assay the test system is MEF. As to the kind of experiment: Inhibitory concentration against murine cytomegalovirus replication in MEF cells was determined by plaque reduction assay. It is filed as functional, cell-based. The following applies: Mus musculus. In a few lines: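 MEF cells plated 2 days earlier and infected with MCMV (20–30 plaques/well) for 1 h. Six 1:5 drug dilutions in MEM + 2% FBS, duplicate wells, 7 days at 37 °C, 1.5% neutral red stain, plaques counted; IC50 by linear regression vs log concentration.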
As to `Nc1ncnc2c1ncn2/C=C1/CC1CO` (configuration not stated), the IC50 came to 2.1 µM.

The next assay relates to Vero. As to the kind of experiment: Compound was tested against vero cells infected with herpes simplex virus type 2 (HSV-2). It is filed as functional, cell-based. The following applies: Chlorocebus sabaeus. In a few lines: (§3)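 Confluent Vero monolayers (RPMI + 5% FBS + 0.1% methylcellulose) infected 1 h with HSV-1 KOS or HSV-2 333 at 20 or 100 pfu/well. Drug overlay in RPMI + 2% dialyzed FBS + 0.1% methylcellulose, 48–72 h at 37 °C, 5% CO2. Crystal violet stain, plaques counted; IC50 by linear regression of % inhibition vs log concentration.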
The molecule `Nc1ncnc2c1ncn2/C=C1/CC1CO` (configuration not stated) returned an IC50 of 59 µM.

In turn, `Nc1ncnc2c1ncn2/C=C1\CC1CO` (configuration not stated) came in with a 50% inhibitory concentration (IC50) above 100 µM.

A further assay deals with Vero. Kind of assay: Inhibitory concentration against herpes simplex virus type 1 (HSV-1) infected vero cells was determined. It is filed as functional, cell-based. As to conditions: Chlorocebus sabaeus. In a few lines:
as §3
Consider `Nc1ncnc2c1ncn2/C=C1/CC1CO` (configuration not stated), for which it took 28 µM to reach half-maximal inhibition (IC50). This lies in the double-digit micromolar range.

As to `Nc1ncnc2c1ncn2/C=C1\CC1CO` (configuration not stated), the IC50 was above 100 µM.

System in the next assay: not listed separately
Kind of assay: Inhibitory concentration against epstein-barr virus (EBV) infected H-1 cells was determined. It is filed as functional, cell-based. The following applies: Homo sapiens. In short, it runs like this:
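H-1 cells (high-yield EBV producer from P3HR-1) kept in log growth, seeded at 2 × 10^5/well with drug in RPMI 1640 + 10% dialyzed FBS for 5 days at 37 °C. Lysates treated with RNase A and proteinase K, slot-blotted, probed with 32P EBV EcoRI C fragment; normalized to Alu DNA vs untreated cells by densitometry.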
`Nc1ncnc2c1ncn2/C=C1/CC1CO` (configuration not stated) returned an IC50 of 0.2 µM.

Take `Nc1ncnc2c1ncn2/C=C1\CC1CO` (configuration not stated): the IC50 came out at 3 µM.

Another assay deals with MEF. Kind of assay: Cytotoxicity on stationary MEF cells at time of MCMV plaque enumeration in cells not effected by the virus. It is filed as functional, cell-based. As to conditions: Mus musculus. In short, it runs like this:
as §1
The molecule `Nc1ncnc2c1ncn2/C=C1/CC1CO` (configuration not stated) displayed an IC50 above 92 µM.

The IC50 is the concentration that gives 50% inhibition. Read a high IC50 as lower potency. As a reminder, the IC90 is the point of the concentration-response curve where the effect stands at 90%. High values mean weaker potency, low ones greater potency.
